Laboratory results: ChEMBL document CHEMBL1129605, “Synthesis, structure-activity relationships, and molecular modeling studies of N-(indol-3-ylglyoxylyl)benzylamine derivatives acting at the benzodiazepine receptor” (J Med Chem, 1996)

How the values were obtained:
[1] = biological target: T1, GABA-A receptor; anion channel (Bos taurus) (UniProt P10063+P08220+P20237+P08219+P10064+P22300); assay: Gamma AminoButyric Acid(GABA) ratio is the Ki without GABA / Ki with GABA; type: protein-complex assay
In short: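 Ki for [3H]flunitrazepam displacement from bovine cortical membranes determined both without and with GABA. The ratio is Ki without GABA divided by Ki with GABA.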

[2] = biological target: T1, GABA-A receptor; anion channel (Bos taurus); assay: Inhibition of [3H]- flunitrazepam binding to GABA-A central benzodiazepine receptor of bovine cortical membranes at 10 uM
In short: (§1)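 Filtration binding of [3H]flunitrazepam to bovine cerebral cortex membranes, freeze–thawed and washed in 50 mM Tris-citrate pH 7.4. […] IC50 taken from log-probit plots and converted to Ki, mean ± SEM of three determinations.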

[3] = biological target: GABA-A receptor; anion channel; assay: In vitro inhibition of [3H]- flunitrazepam binding to GABA-A benzodiazepine receptor of bovine cortical membranes; design: species or system Bos taurus; in short: as §1
[4] = biological target: T1, GABA-A receptor; anion channel (Bos taurus); assay: In vitro inhibition of [3H]- flunitrazepam binding to GABA-A central benzodiazepine receptor of bovine cortical membranes at 10 uM; in short: as §1
[5] = biological target: T1, GABA-A receptor; anion channel (Bos taurus); assay: Specific [35S]- TBPS binding at high affinity site loated near chloride channel of GABA-A receptor chloride complex; type: protein-complex assay; design: concentration or dose not given beside the values
In short: (§2)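 Bovine cerebral cortex membranes, freeze–thawed and washed in 50 mM Tris-citrate pH 7.4, incubated with 5 nM [35S]TBPS for 90 min at 25 °C in the same buffer plus 200 mM KBr and 0.1 mM EDTA. Compounds tested at 0.5 μM in ethanol (≤0.2%) with 1 μM GABA present. Nonspecific binding taken with 600 μM picrotoxinin. Bound ligand collected by filtration and counted by scintillation.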

[6] = Partition coefficient of compound; type: physicochemical; conditions: octanol/water
In short: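 Shake-flask partition at room temperature between octanol and phosphate buffer pH 7.4. Solute measured spectrophotometrically in both phases, with phase volumes adjusted so each phase held enough compound. Run at four different solute concentrations.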

[7] = biological target: T1, GABA-A receptor; anion channel (Bos taurus); assay: In vitro displacement of [35S]-TBPS binding from GABA-A receptor relative to clonazepam; type: protein-complex assay; in short: as §2

| Structure (SMILES) | GABA ratio [1] | inhibition [2] | Ki [3] | inhibition [4] | also measured |
| --- | --- | --- | --- | --- | --- |
| COc1ccc(CNC(=O)C(=O)c2c[nH]c3ccccc23)cc1 | 1 | 97% | 0.163 µM |  |  |
| Cn1cc(C(=O)C(=O)NCc2cccc(O)c2)c2ccccc21 |  | 17% |  |  |  |
| COc1ccc(NC(=O)C(=O)c2c[nH]c3ccc([N+](=O)[O-])cc23)cc1 |  | 12% |  |  |  |
| O=C(NCc1ccc(Cl)cc1)C(=O)c1c[nH]c2ccccc12 | 1.03 |  | 0.067 µM | 99% | Activity [5]: 27% |
| O=C(NCc1cccc(Cl)c1)C(=O)c1c[nH]c2ccc([N+](=O)[O-])cc12 |  |  |  | 0% |  |
| COc1ccc(CNC(=O)C(=O)c2c[nH]c3ccc([N+](=O)[O-])cc23)cc1OC | 1 |  | 0.011 µM | 97% | Activity [5]: 31% |
| O=C(NCc1ccc(Cl)cc1)C(=O)c1c[nH]c2ccc([N+](=O)[O-])cc12 |  |  |  | 2% |  |
| COc1cccc(CNC(=O)C(=O)c2c[nH]c3ccccc23)c1 | 0.74 |  | 0.29 µM | 97% |  |
| O=C(NCc1ccccc1Cl)C(=O)c1c[nH]c2ccccc12 | 0.93 |  | 2.6 µM | 77% |  |
| O=C(Nc1ccc(O)cc1)C(=O)c1c[nH]c2ccccc12 |  | 65% |  |  |  |
| O=C(NCc1ccc(O)cc1)C(=O)c1c[nH]c2ccc(Cl)cc12 | 1.1 |  | 0.15 µM | 98% |  |
| COc1ccc(CNC(=O)C(=O)c2c[nH]c3ccc(Cl)cc23)cc1 | 1 | 81% | 0.107 µM |  |  |
| COc1ccc(CNC(=O)C(=O)c2c[nH]c3ccc(Cl)cc23)cc1OC | 0.82 |  | 0.03 µM | 94% |  |
| O=C(NCc1ccc(O)cc1)C(=O)c1c[nH]c2ccccc12 | 1.35 |  | 0.43 µM | 96% |  |
| O=C(NCc1ccccc1F)C(=O)c1c[nH]c2ccc([N+](=O)[O-])cc12 |  |  |  | 42% |  |
| COc1cccc(CNC(=O)C(=O)c2c[nH]c3ccc([N+](=O)[O-])cc23)c1 | 0.91 |  | 0.038 µM | 84% | Activity [5]: 10% |
| O=C1CN=C(c2ccccc2Cl)c2cc([N+](=O)[O-])ccc2N1 |  |  |  |  | Activity [5]: 100% |
| Cn1cc(C(=O)C(=O)NCc2ccc(Cl)cc2)c2ccccc21 | 1 |  | 1 µM | 86% |  |
| O=C(Nc1ccccc1)C(=O)c1c[nH]c2ccc([N+](=O)[O-])cc12 |  | 0% |  |  |  |

| Structure (SMILES) | GABA ratio [1] | inhibition [2] | Ki [3] | inhibition [4] | also measured |
| --- | --- | --- | --- | --- | --- |
| O=C(Nc1ccc(O)cc1)C(=O)c1c[nH]c2ccc(Cl)cc12 |  | 23% |  |  |  |
| O=C(NCCCc1ccccc1)C(=O)c1c[nH]c2ccc([N+](=O)[O-])cc12 |  | 52% |  |  |  |
| COc1ccc(NC(=O)C(=O)c2c[nH]c3ccc(Cl)cc23)cc1 |  | 10% |  |  |  |
| O=C(NCc1ccc(F)cc1)C(=O)c1c[nH]c2ccc([N+](=O)[O-])cc12 |  |  |  | 24% |  |
| O=C(NCc1cccc(Cl)c1)C(=O)c1c[nH]c2ccc(Cl)cc12 |  |  |  | 14% |  |
| O=C(NCc1ccccc1F)C(=O)c1c[nH]c2ccc(Cl)cc12 |  |  |  | 39% |  |
| COc1ccc(CNC(=O)C(=O)c2cn(C)c3ccccc23)cc1OC | 0.88 |  | 2.7 µM | 70% |  |
| COc1ccc(NC(=O)C(=O)c2c[nH]c3ccccc23)cc1 |  | 0% |  |  |  |
| O=C(NCCCc1ccccc1)C(=O)c1c[nH]c2ccc(Cl)cc12 |  | 32% |  |  |  |
| O=C(NCc1ccc(F)cc1)C(=O)c1c[nH]c2ccc(Cl)cc12 |  |  |  | 21% |  |
| O=C(NCc1ccc(O)c(O)c1)C(=O)c1c[nH]c2ccc([N+](=O)[O-])cc12 | 1.35 |  | 0.048 µM | 98% | Activity [5]: 52% |
| O=C(NCc1cccc(O)c1)C(=O)c1c[nH]c2ccc(Cl)cc12 | 1.45 | 95% | 0.57 µM |  |  |
| O=C(NCc1ccc(F)cc1)C(=O)c1c[nH]c2ccccc12 | 1.16 |  | 0.052 µM | 99% | logP [6]: 2.88; Activity [5]: 21% |
| O=C(Nc1ccccc1)C(=O)c1c[nH]c2ccc(Cl)cc12 |  | 0% |  |  |  |
| COc1cc(CNC(=O)C(=O)c2c[nH]c3ccccc23)ccc1O | 1 |  | 0.14 µM | 96% |  |
| COc1cccc(CNC(=O)C(=O)c2c[nH]c3ccc(Cl)cc23)c1 | 0.79 |  | 0.162 µM | 89% |  |
| O=C(NCc1ccccc1Cl)C(=O)c1c[nH]c2ccc(Cl)cc12 |  |  |  | 40% |  |
| O=C(NCc1ccccc1F)C(=O)c1c[nH]c2ccccc12 | 0.86 |  | 0.66 µM | 94% |  |
| COc1ccc(CNC(=O)C(=O)c2c[nH]c3ccc([N+](=O)[O-])cc23)cc1 | 1.06 | 71% | 0.053 µM |  | logP [6]: 2.17; Activity [5]: 2% |

| Structure (SMILES) | GABA ratio [1] | inhibition [2] | Ki [3] | inhibition [4] | also measured |
| --- | --- | --- | --- | --- | --- |
| O=C(NCc1ccccc1Cl)C(=O)c1c[nH]c2ccc([N+](=O)[O-])cc12 |  |  |  | 48% |  |
| COc1ccc(CNC(=O)C(=O)c2c[nH]c3ccccc23)cc1OC | 0.8 |  | 0.094 µM | 99% |  |
| O=C(NCc1ccc(O)cc1)C(=O)c1c[nH]c2ccc([N+](=O)[O-])cc12 | 1.05 | 100% | 0.012 µM |  | logP [6]: 2.67; Activity [7]: 10% |
| O=C(NCc1cccc(O)c1)C(=O)c1c[nH]c2ccc([N+](=O)[O-])cc12 | 1.32 | 95% | 0.065 µM |  | Activity [5]: 50% |
| O=C(NCCCc1ccccc1)C(=O)c1c[nH]c2ccccc12 | 1 |  | 1.26 µM | 78% |  |
| O=C(NCc1cccc(Cl)c1)C(=O)c1c[nH]c2ccccc12 | 0.95 |  | 0.16 µM | 96% |  |
| O=C(NCc1cccc(O)c1)C(=O)c1c[nH]c2ccccc12 | 1.25 | 91% | 0.82 µM |  |  |
| O=C(NCc1ccccc1)C(=O)c1c[nH]c2ccc([N+](=O)[O-])cc12 | 1 | 55% | 0.117 µM |  |  |
| CCOC(=O)c1ncn2c1CN(C)C(=O)c1cc(F)ccc1-2 |  |  |  |  | Activity [5]: 15% |
| O=C(NCc1ccc(Cl)cc1)C(=O)c1c[nH]c2ccc(Cl)cc12 |  |  |  | 38% |  |
| O=C(NCc1ccccc1)C(=O)c1c[nH]c2ccc(Cl)cc12 | 0.95 | 34% | 0.49 µM |  |  |
| O=C(Nc1ccccc1)C(=O)c1c[nH]c2ccccc12 |  | 10% |  |  |  |
| COc1cc(CNC(=O)C(=O)c2c[nH]c3ccc([N+](=O)[O-])cc23)ccc1O | 1.07 |  | 0.013 µM | 100% | Activity [5]: 27% |
| COc1cc(CNC(=O)C(=O)c2c[nH]c3ccc(Cl)cc23)ccc1O | 1.03 |  | 0.027 µM | 99% |  |
| O=C(NCc1ccc(O)c(O)c1)C(=O)c1c[nH]c2ccc(Cl)cc12 | 1.33 |  | 0.18 µM | 96% |  |
| O=C(NCc1ccc(O)c(O)c1)C(=O)c1c[nH]c2ccccc12 | 1.56 |  | 0.349 µM | 95% |  |
| O=C(Nc1ccc(O)cc1)C(=O)c1c[nH]c2ccc([N+](=O)[O-])cc12 | 1 | 76% | 1.8 µM |  |  |
| O=C(NCc1ccccc1)C(=O)c1c[nH]c2ccccc12 | 0.87 | 98% | 0.12 µM |  | Activity [5]: 29% |
